Shown are actives, neighbours in structure and some others; about 1.1% of the full set was active somewhere.
Diaphorase act: counter-screen for diaphorase-based assays: diaphorase activators and chemical reducers; 0.005% of 190,000 active; Diaphorase/resazurin coupled assay, resorufin fluorescence, 16 min; hits give high values; 1 = vehicle wells, 0 = NADH-free wells; activation factor at 20 µM;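 active means diaphorase activity raised at least twofold by the compound at 20 µM; inactive means activation factor below 2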
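Material: purified diaphorase enzyme from Clostridium kluyveri; Also added: 0.114 mM NADH and 0.1 mM resazurin, final amounts; Doses: single compound dose of 20 µM, 1% DMSO final; Times: 16 min enzyme reaction, ambient temperature; Detection: resorufin fluorescence, excitation 544 nm, emission 590 nm; Measure: increased resorufin signal from activators or reducing compounds.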
G6PDH counter: inhibits Leuconostoc G6PDH, flagging false hits in G6PDH-based assays; Purified L. mesenteroides G6PDH, diaphorase/resazurin coupled fluorescence, 45 min; 0.12% of 200,000 active; inhibition, % at 5 µM; in the data active means inhibition above about 50%
Diaphorase inh: diaphorase inhibition or chemical oxidation counter-screen; diaphorase resazurin-to-resorufin fluorescence, NADH, 16 min; bacterial (C. kluyveri) enzyme, not human; inhibition, % at 20 µM; 0.69% of 190,000 active; AID 1217;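 active means primary screen inhibition at 20 µM above a set limit, cut at about 50% in these data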;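 further: plate controls were DMSO with full reaction for no effect and wells lacking NADH for full effect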
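Test system: bacterial diaphorase enzyme (C. kluyveri); Quantity: 0.14 U/mL diaphorase, enzyme working solution; Times: reaction incubation of 16 min at room temperature; Measured by: fluorescence of resorufin formed from resazurin, Ex 544/Em 590 nm; Benchmarks: positive control minus NADH, DMSO neutral control.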
PMI act hi M6P: PMI (human) activation, high substrate; coupled PMI enzyme assay, resazurin fluorescence, 20 min; hits give high values; 1 = untreated enzyme, 0 = substrate-free blank; AID 1216; P34949; activation factor at 20 µM; 0.34% of 190,000 active;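 active means activation factor of 2 or more at 20 µM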
Target sequence (P34949 whole entry, looked up): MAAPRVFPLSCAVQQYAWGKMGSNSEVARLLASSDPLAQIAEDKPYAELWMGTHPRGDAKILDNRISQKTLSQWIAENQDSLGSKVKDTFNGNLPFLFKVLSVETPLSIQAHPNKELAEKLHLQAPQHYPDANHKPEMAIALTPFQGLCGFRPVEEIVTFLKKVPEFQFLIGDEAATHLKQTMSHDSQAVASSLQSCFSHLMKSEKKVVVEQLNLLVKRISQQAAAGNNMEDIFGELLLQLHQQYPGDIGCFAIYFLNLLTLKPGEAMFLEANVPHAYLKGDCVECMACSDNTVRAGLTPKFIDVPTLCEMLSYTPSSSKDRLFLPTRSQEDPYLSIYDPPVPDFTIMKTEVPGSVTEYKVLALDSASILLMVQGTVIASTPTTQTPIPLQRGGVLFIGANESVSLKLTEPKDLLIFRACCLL
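Material: human phosphomannose isomerase with PGI, G6PDH, diaphorase coupling enzymes. Quantity: 15 ng/mL PMI. Medium: HEPES pH 7.4 buffer with MgCl2 and Tween-20. Reagent: Near-saturating mannose-6-phosphate, 1.0 mM. Compound: 20 µM single dose. Times: enzyme reaction with compound 20 min at room temperature. Detection: resorufin fluorescence at Ex 544/Em 590 nm.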
PMI act: increases human mannose-6-phosphate isomerase activity; 0.005% of 190,000 active; activation factor at 20 µM; AID 1214; purified human PMI, coupled resazurin fluorescence, 20 min; hits give high values; 1 = vehicle control, 0 substrate-free wells; P34949;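 active means activation factor of 2 or more at 20 µM, relative to plate controls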
The depositor's hits bear a star.

SMILES	Diaphorase act	G6PDH counter	Diaphorase inh	PMI act hi M6P	PMI act
O=C1C(=O)N(c2cccc(Cl)c2)C(c2ccccc2[N+](=O)[O-])/C1=C(\O)c1ccccc1 (stereo not given)	0.9	1	15	1.5	1
CC1=CC(C)(C)Nc2ccc(OS(=O)(=O)c3ccc(C)cc3)cc21	0.5	24	50*	0.5	0.6
Cc1ccc(-n2c(=S)[nH]c3c(oc4ccccc43)c2=O)cc1C	0.4	8	62*	1	0.9
N#Cc1c(N)n[nH]c1-c1cc2c([nH]1)CCCC2	0.8	3	24	0.8	0.9
C/C(=N\Nc1cccc(Cl)c1)c1ccc(-n2ccnc2)cc1	0.9	-3	6	2.6*	1.8
Cc1cc(=S)cc(C)n1CCCO	0.9	-3	11	2*	1.4
CCC1(c2ccc(Cl)cc2)NC(=S)N(c2ccccc2)N1 (stereo not given)	0.8	-3	25	1.1	0.9
CC(=O)Nc1ccc(S(=O)(=O)Oc2ccc3c(c2)C(C)=CC(C)(C)N3)cc1	0.7	12	27	0.7	0.8
Cc1ccc(C(=O)Nc2cccnc2N2CCN(C)CC2)cc1	0.9	7	8	1.1	1.2
O=C(CN1CCN(c2ccc(Cl)cc2)CC1)NCc1ccccc1	0.1	2	86*	1.1	1
COC1(NS(=O)(=O)c2ccc(Br)cc2)C(C)=CC(=O)C=C1C	0.5	38	52*	0.4	0.7
CCC(C)(C)C1CCC(=NNc2nc3ccccc3[nH]2)CC1 (stereo not given)	1	2	4	2*	1.7
CCOC(=O)C(=NCCCN1CCOCC1)NNc1cccc(C(F)(F)F)c1	1	11	4	2.1*	1.7
Brc1ccc(/C=N/Nc2ccccc2)cc1	0.8	11	16	2.4*	1.4
COc1ccc(/C(=N\Nc2ccccc2C(=O)O)c2ccccc2)cc1	0.6	3	39	2.2*	1.6
COc1ccc(-c2nnnn2-c2ccc(F)cc2F)cc1	0.9	2	9	1.1	1.1
CC(=O)Oc1c(C)cc(O)c2ccccc12	0.7	51*	33	0.8	0.7
CC(=O)CSc1nc2cc3c(cc2cc1C#N)OCCO3	0.9	6	13	2*	1.5
Cc1cc(C)n2c(SC/C(O)=C(\C#N)c3nc4ccccc4[nH]3)nnc2n1	0.5	22	53*	0.5	0.7
C/C(=N\Nc1nc(-c2ccc(C)cc2C)cs1)c1cc2ccccc2oc1=O	0.9	-7	8	1.1	0.9
CCn1c(SCC(=O)c2ccc3c(c2)Cc2ccccc2-3)nnc1-c1ccc(N)cc1	1.1	10	-5	1.1	1.1
O=C1CC(N2CCN(c3ccc(F)cc3)CC2)C(=O)N1c1ccc2c(c1)OCO2 (stereo not given)	0.9	9	6	0.8	0.8
CN(CC(=O)Nc1cccc([N+](=O)[O-])c1)S(=O)(=O)c1ccccc1	0.8	4	16	1	0.9
O=C1CC(Nc2ccccc2)C(=O)N1c1ccc(N2CCOCC2)cc1 (stereo not given)	1.1	0	-6	1	1
CCOP(=O)(OCC)c1nc(/C=C/c2ccccc2)oc1NCc1ccc(OC)cc1	0.5	8	52*	0.9	0.9
SMILES	Diaphorase act	G6PDH counter	Diaphorase inh	PMI act hi M6P	PMI act
CNCc1ccccc1Sc1cc(O)ccc1O	0.7	58*	32	0.6	0.8
Cc1ccc2[nH]c(=O)c3cc(C(=O)N4CCN(C(=O)c5ccco5)CC4)sc3c2c1	0.4	-6	60*	0.9	0.9
O=C(O)CCn1cc(/C=N/O)c(-c2cccc([N+](=O)[O-])c2)n1	0.9	-1	5	1.1	1.3
CCOc1ccccc1NC(=O)C(NCC1(N2CCCCC2)CCCCC1)c1ccccc1 (stereo not given)	1	-8	-3	1.1	1
Cc1cccc(NC(=O)CN2C(=O)S/C(=C\c3ccc(-c4cccc(C(=O)O)c4C)o3)C2=O)c1	0.8	3	22	0.8	1
O=C1CCN2C=Nc3cccc4ccc1c2c34	0.2	48	77*	0.3	0.2
CCN(CC(=O)Nc1ccc(Cl)c(C(F)(F)F)c1)CC(=O)NC1CCS(=O)(=O)C1 (stereo not given)	1	-3	1	1.1	1
S=c1[nH]nc(-c2ccco2)n1/N=C/c1ccc(Cl)cc1	0.6	-18	39	0.8	0.9
Cc1cc(N=Cc2c(O)n(-c3ccc(C)c(C)c3)c(=O)c3ccccc23)no1	0.8	4	22	1	0.8
CCn1c(SCc2nc3sc(C(=O)O)c(C)c3c(=O)[nH]2)nc2ccccc21	0.4	7	61*	1.9	1.5
O=C(N/N=C/c1cc([N+](=O)[O-])ccc1O)C1CCCCC1	0.4	16	56*	0.9	0.7
O=C1C(=O)N(c2ccccc2)C(c2ccccc2[N+](=O)[O-])/C1=C(\O)c1ccccc1 (stereo not given)	0.5	13	51*	0.9	0.9
O=C(/C=C1\NC2(CCCC2)Cc2ccccc21)C(=O)N/N=C/c1ccc(O)c(O)c1	0.3	0	74*	0.8	0.6
CCc1nc2c(c(=O)c3ccccc3n2C)c(=O)n1-c1ccc(F)cc1	0.3	-1	74*	0.9	0.9
O=C(c1ccccc1)c1ccc2nc(-c3ccco3)c(-c3ccco3)nc2c1	0.3	21	74*	1.1	1.4
Cc1ccc(C(C)C)cc1OCCCCN1CCCC1	1	-1	-2	1.1	1.2
COc1ccc(/C=N/N2CCN(c3ccccc3OC)CC2)cc1OC	0.9	-18	12	0.9	0.9
O=C(CNS(=O)(=O)c1cccc2nsnc12)NCc1ccc(Cl)cc1	1	14	1	1.2	1
COc1ccc(-c2nc(-c3cccc([N+](=O)[O-])c3O)cc(=O)o2)cc1OC	1	-37	-3	1	1
O=C(CN1C(=O)c2ccccc2S1(=O)=O)NC(Nc1ccccc1F)C(Cl)(Cl)Cl (stereo not given)	0.9	5	13	1	1
Cc1cc(O)c(/C=N/Nc2ccccc2Cl)c(=O)o1	0.8	1	25	2.2*	1.4
Cc1cc(C)nc(SC(C)CNS(=O)(=O)c2ccccc2)n1 (stereo not given)	0.9	4	6	1	1
COC(=O)C(NNc1ccc(F)cc1)(NC(=O)c1ccccc1)C(F)(F)F (stereo not given)	0.9	-1	15	2.9*	1.7
Cc1ccc(NS(=O)(=O)c2ccc(Br)cc2)nc1	0.9	26	7	1	1
O=C(COC(=O)c1cc(S(=O)(=O)N2CCOCC2)ccc1O)NCCc1ccccc1	1	10	4	1.1	1.1
